{
  "source": "ChEMBL document CHEMBL1821604",
  "about": "“Anticancer activity and cDNA microarray studies of a (RS)-1,2,3,5-tetrahydro-4,1-benzoxazepine-3-yl]-6-chloro-9H-purine, and an acyclic (RS)-O,N-acetalic 6-chloro-7H-purine” (Eur J Med Chem, 2011)",
  "format_in_all_cases": "functional",
  "key": {"[1]": {"tested_on": "HT-29", "test": "Down regulation of FLJ10786 gene expression in human HT-29 cells at IC50 after 48 hrs by cDNA microarray technique relative to control", "method_in_brief": "(§1)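 Cells (8 × 10⁶) were cultured in DMEM with 10% heat-inactivated FBS at 37 °C under 5% CO₂. They were exposed for 48 h to compound at its IC₅₀, with DMSO-treated parallel cultures as controls (final DMSO ≤0.1% v/v). Total RNA was isolated by trizol/chloroform phase separation, RNeasy column cleanup and on-column DNase, then quantified by OD260/OD280. Expression was profiled by cDNA microarray relative to control.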"}, "[2]": {"tested_on": "HT-29", "test": "Upregulation of Beta4GalNAc-T4 gene expression in human HT-29 cells at IC50 after 48 hrs by cDNA microarray technique relative to control"}, "[3]": {"tested_on": "MCF7", "test": "Upregulation of KIAA1277 gene expression in human MCF7 cells at IC50 after 48 hrs by cDNA microarray technique relative to control"}, "[4]": {"tested_on": "HT-29", "test": "Down regulation of SCD4 gene expression in human HT-29 cells at IC50 after 48 hrs by cDNA microarray technique relative to control"}, "[5]": {"tested_on": "MCF7", "test": "Upregulation of WBSCR27 gene expression in human MCF7 cells at IC50 after 48 hrs by cDNA microarray technique relative to control"}, "[6]": {"tested_on": "MCF7", "test": "Down regulation of AF147723 gene expression in human MCF7 cells at IC50 after 48 hrs by cDNA microarray technique relative to control", "method_in_brief": "(§2)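 8 × 10⁶ cells exposed 48 h to compound at its IC50 concentration; total RNA isolated with trizol/chloroform and RNeasy columns including on-column DNase step; RNA quantified by OD 260/280; DMSO-treated cultures as control.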"}, "[7]": {"tested_on": "MCF7", "test": "Upregulation of CR595826 gene expression in human MCF7 cells at IC50 after 48 hrs by cDNA microarray technique relative to control"}, "[8]": {"tested_on": "HT-29", "test": "Down regulation of GNRHR2 gene expression in human HT-29 cells at IC50 after 48 hrs by cDNA microarray technique relative to control", "method_in_brief": "as §1"}, "[9]": {"tested_on": "HT-29", "test": "Down regulation of ETV1 gene expression in human HT-29 cells at IC50 after 48 hrs by cDNA microarray technique relative to control", "method_in_brief": "as §1"}, "[10]": {"tested_on": "HT-29", "test": "Down regulation of IL12RB2 gene expression in human HT-29 cells at IC50 after 48 hrs by cDNA microarray technique relative to control", "method_in_brief": "as §1"}, "[11]": {"tested_on": "HT-29", "test": "Down regulation of POU6F1 gene expression in human HT-29 cells at IC50 after 48 hrs by cDNA microarray technique relative to control"}, "[12]": {"tested_on": "HT-29", "test": "Upregulation of GALNT10 gene expression in human HT-29 cells at IC50 after 48 hrs by cDNA microarray technique relative to control"}, "[13]": {"tested_on": "MCF7", "test": "Down regulation of C21orf42 gene expression in human MCF7 cells at IC50 after 48 hrs by cDNA microarray technique relative to control", "method_in_brief": "as §2"}, "[14]": {"tested_on": "MCF7", "test": "Upregulation of CD84 gene expression in human MCF7 cells at IC50 after 48 hrs by cDNA microarray technique relative to control"}, "[15]": {"tested_on": "MCF7", "test": "Upregulation of HOXB2 gene expression in human MCF7 cells at IC50 after 48 hrs by cDNA microarray technique relative to control"}, "[16]": {"tested_on": "MCF7", "test": "Down regulation of FLJ12985 gene expression in human MCF7 cells at IC50 after 48 hrs by cDNA microarray technique relative to control", "method_in_brief": "as §1"}, "[17]": {"tested_on": "HT-29", "test": "Down regulation of TMEM27 gene expression in human HT-29 cells at IC50 after 48 hrs by cDNA microarray technique relative to control"}, "[18]": {"tested_on": "MCF7", "test": "Upregulation of ZNF141 gene expression in human MCF7 cells at IC50 after 48 hrs by cDNA microarray technique relative to control"}, "[19]": {"tested_on": "HT-29", "test": "Upregulation of C20orf40 gene expression in human HT-29 cells at IC50 after 48 hrs by cDNA microarray technique relative to control"}, "[20]": {"tested_on": "MCF7", "test": "Down regulation of ATP1B4 gene expression in human MCF7 cells at IC50 after 48 hrs by cDNA microarray technique relative to control", "method_in_brief": "as §2"}, "[21]": {"tested_on": "MCF7", "test": "Down regulation of ZNF354A gene expression in human MCF7 cells at IC50 after 48 hrs by cDNA microarray technique relative to control"}, "[22]": {"tested_on": "MCF7", "test": "Upregulation of GPR132 gene expression in human MCF7 cells at IC50 after 48 hrs by cDNA microarray technique relative to control"}, "[23]": {"tested_on": "HT-29", "test": "Down regulation of ORM1 gene expression in human HT-29 cells at IC50 after 48 hrs by cDNA microarray technique relative to control"}, "[24]": {"tested_on": "HT-29", "test": "Down regulation of IL26 gene expression in human HT-29 cells at IC50 after 48 hrs by cDNA microarray technique relative to control", "method_in_brief": "as §1"}, "[25]": {"tested_on": "HT-29", "test": "Down regulation of DT1P1A10 gene expression in human HT-29 cells at IC50 after 48 hrs by cDNA microarray technique relative to control", "method_in_brief": "as §1"}, "[26]": {"tested_on": "HT-29", "test": "Down regulation of ZFYVE9 gene expression in human HT-29 cells at IC50 after 48 hrs by cDNA microarray technique relative to control"}, "[27]": {"tested_on": "MCF7", "test": "Upregulation of MYCN gene expression in human MCF7 cells at IC50 after 48 hrs by cDNA microarray technique relative to control"}, "[28]": {"tested_on": "MCF7", "test": "Upregulation of GABARAPL1 gene expression in human MCF7 cells at IC50 after 48 hrs by cDNA microarray technique relative to control"}, "[29]": {"tested_on": "HT-29", "test": "Down regulation of BAZ2A gene expression in human HT-29 cells at IC50 after 48 hrs by cDNA microarray technique relative to control", "method_in_brief": "as §2"}, "[30]": {"tested_on": "HT-29", "test": "Down regulation of ANP32D gene expression in human HT-29 cells at IC50 after 48 hrs by cDNA microarray technique relative to control", "method_in_brief": "as §2"}, "[31]": {"tested_on": "HT-29", "test": "Down regulation of AQP3 gene expression in human HT-29 cells at IC50 after 48 hrs by cDNA microarray technique relative to control", "method_in_brief": "as §2"}, "[32]": {"tested_on": "MCF7", "test": "Down regulation of LTBP2 gene expression in human MCF7 cells at IC50 after 48 hrs by cDNA microarray technique relative to control"}, "[33]": {"tested_on": "HT-29", "test": "Down regulation of MGC2654 gene expression in human HT-29 cells at IC50 after 48 hrs by cDNA microarray technique relative to control"}, "[34]": {"tested_on": "HT-29", "test": "Upregulation of TP53INP1 gene expression in human HT-29 cells at IC50 after 48 hrs by cDNA microarray technique relative to control"}, "[35]": {"tested_on": "HT-29", "test": "Down regulation of SNRP70 gene expression in human HT-29 cells at IC50 after 48 hrs by cDNA microarray technique relative to control"}, "[36]": {"tested_on": "HT-29", "test": "Down regulation of ARL10B gene expression in human HT-29 cells at IC50 after 48 hrs by cDNA microarray technique relative to control", "method_in_brief": "as §2"}, "[37]": {"tested_on": "HT-29", "test": "Down regulation of D4S234E gene expression in human HT-29 cells at IC50 after 48 hrs by cDNA microarray technique relative to control", "method_in_brief": "as §2"}, "[38]": {"tested_on": "MCF7", "test": "Upregulation of MRPL49 gene expression in human MCF7 cells at IC50 after 48 hrs by cDNA microarray technique relative to control"}},
  "data": [
    {"smiles": "COC(CN(c1ccccc1CO)S(=O)(=O)c1ccccc1[N+](=O)[O-])n1cnc2ncnc(Cl)c21", "note": "(racemic)", "values": [
      {"measurement": "fold change (FC)", "setting": "[1]", "value": -2.04},
      {"measurement": "fold change (FC)", "setting": "[2]", "value": 3.08},
      {"measurement": "fold change (FC)", "setting": "[3]", "value": 2.21},
      {"measurement": "fold change (FC)", "setting": "[4]", "value": -2.25},
      {"measurement": "fold change (FC)", "setting": "[5]", "value": 3.59},
      {"measurement": "fold change (FC)", "setting": "[6]", "value": -2.66},
      {"measurement": "fold change (FC)", "setting": "[7]", "value": 2.04},
      {"measurement": "fold change (FC)", "setting": "[8]", "value": -2.03},
      {"measurement": "fold change (FC)", "setting": "[9]", "value": -2.63},
      {"measurement": "fold change (FC)", "setting": "[10]", "value": -2.3},
      {"measurement": "fold change (FC)", "setting": "[11]", "value": -3.13},
      {"measurement": "fold change (FC)", "setting": "[12]", "value": 3.5},
      {"measurement": "fold change (FC)", "setting": "[13]", "value": -2.31},
      {"measurement": "fold change (FC)", "setting": "[14]", "value": 3.37},
      {"measurement": "fold change (FC)", "setting": "[15]", "value": 2.74},
      {"measurement": "fold change (FC)", "setting": "[16]", "value": -2.11},
      {"measurement": "fold change (FC)", "setting": "[17]", "value": -2.99},
      {"measurement": "fold change (FC)", "setting": "[18]", "value": 4.04},
      {"measurement": "fold change (FC)", "setting": "[19]", "value": 2.56},
      {"measurement": "fold change (FC)", "setting": "[20]", "value": -2.07}
    ]},
    {"smiles": "O=C(OCC1c2ccccc2-c2ccccc21)N1CC(n2cnc3c(Cl)ncnc32)OCc2ccccc21", "note": "(racemic)", "values": [
      {"measurement": "fold change (FC)", "setting": "[21]", "value": -2.05},
      {"measurement": "fold change (FC)", "setting": "[22]", "value": 2.1},
      {"measurement": "fold change (FC)", "setting": "[23]", "value": -2.19},
      {"measurement": "fold change (FC)", "setting": "[24]", "value": -2.22},
      {"measurement": "fold change (FC)", "setting": "[25]", "value": -2.28},
      {"measurement": "fold change (FC)", "setting": "[26]", "value": -2.52},
      {"measurement": "fold change (FC)", "setting": "[27]", "value": 2.98},
      {"measurement": "fold change (FC)", "setting": "[28]", "value": 2.07},
      {"measurement": "fold change (FC)", "setting": "[29]", "value": -2.65},
      {"measurement": "fold change (FC)", "setting": "[30]", "value": -2.8},
      {"measurement": "fold change (FC)", "setting": "[31]", "value": -2.53},
      {"measurement": "fold change (FC)", "setting": "[32]", "value": -3.28},
      {"measurement": "fold change (FC)", "setting": "[33]", "value": -2.02},
      {"measurement": "fold change (FC)", "setting": "[34]", "value": 2.58},
      {"measurement": "fold change (FC)", "setting": "[35]", "value": -2.78},
      {"measurement": "fold change (FC)", "setting": "[36]", "value": -2.27},
      {"measurement": "fold change (FC)", "setting": "[37]", "value": -2.91},
      {"measurement": "fold change (FC)", "setting": "[38]", "value": 3.12}
    ]}
  ]
}
